ChEMBL document CHEMBL4406880, “Design, synthesis, and bioactivity of dihydropyrimidine derivatives as kinesin spindle protein inhibitors” (Bioorg Med Chem, 2019)

Tests used:
Format in all cases: functional
[1] = tested on: Hs-578T; test: Growth inhibition of human Hs 578T cells assessed as cell viability at 0.1 uM incubated for 48 hrs by sulforhodamine B assay; details: read-out: Activity
[2] = tested on: HL-60(TB); test: Growth inhibition of human HL-60(TB) cells assessed as cell viability at 0.1 uM incubated for 48 hrs by sulforhodamine B assay; details: HL-60, 48 h, read-out: Activity
In short: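 NCI-60 five-dose assay, SRB end-point, same culture conditions. Compound is tested at tenfold dilutions of 0.01, 0.1, 1, 10 and 100 µM for 48 h at 37 °C, with DMSO/PBS vehicle controls. Percentage growth at each concentration is taken against untreated cells and a time-zero plate. GI50 is 50% net growth decrease, TGI is total growth inhibition, and LC50 is 50% loss of initial cells.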

[3] = tested on: MDA-MB-231; test: Growth inhibition of human MDA-MB-231 cells assessed as cell viability at 0.1 uM incubated for 48 hrs by sulforhodamine B assay; details: MDA-MB-231, 48 h, read-out: Activity
[4] = tested on: ACHN; test: Growth inhibition of human ACHN cells incubated for 48 hrs by sulforhodamine B assay
In short: (§1)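 NCI-60 five-dose mode: five tenfold dilutions (0.01, 0.1, 1, 10, 100 µM) are applied for 48 h to cells in RPMI 1640 with 5% FBS at 37 °C. Endpoint is TCA fixation with sulforhodamine B read at 515 nm. % growth comes from the 0 h and control absorbances. GI50 is the concentration giving a 50% reduction in net cell growth.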

[5] = tested on: SW-620; test: Growth inhibition of human SW620 cells assessed as cell viability at 0.1 uM incubated for 48 hrs by sulforhodamine B assay; details: SW-620, 48 h, read-out: Activity
[6] = tested on: IGROV-1; test: Growth inhibition of human IGROV1 cells assessed as cell viability at 100 uM incubated for 48 hrs by sulforhodamine B assay; details: IGROV-1, 48 h, read-out: Activity
[7] = tested on: Hs-578T; test: Growth inhibition of human Hs 578T cells assessed as cell viability at 100 uM incubated for 48 hrs by sulforhodamine B assay; details: read-out: Activity
[8] = tested on: HCT-116; test: Growth inhibition of human HCT116 cells assessed as cell viability at 0.001 uM incubated for 48 hrs by sulforhodamine B assay relative to control; details: HCT-116, 48 h, read-out: Activity
[9] = tested on: NCI-H522; test: Growth inhibition of human NCI-H522 cells assessed as cell viability at 1 uM incubated for 48 hrs by sulforhodamine B assay; details: NCI-H522, 48 h, read-out: Activity
[10] = tested on: HCT-116; test: Growth inhibition of human HCT116 cells assessed as cell viability at 100 uM incubated for 48 hrs by sulforhodamine B assay; details: HCT-116, 48 h, read-out: Activity
[11] = tested on: HOP-62; test: Growth inhibition of human HOP62 cells assessed as cell viability at 0.1 uM incubated for 48 hrs by sulforhodamine B assay; details: HOP-62, 48 h, read-out: Activity
[12] = tested on: NCI/ADR-RES; test: Growth inhibition of human NCI/ADR-RES cells assessed as cell viability at 0.1 uM incubated for 48 hrs by sulforhodamine B assay; details: read-out: Activity
[13] = tested on: SW-620; test: Growth inhibition of human SW620 cells assessed as cell viability at 0.001 uM incubated for 48 hrs by sulforhodamine B assay relative to control; details: SW-620, 48 h, read-out: Activity
[14] = tested on: HCT-15; test: Growth inhibition of human HCT15 cells assessed as cell viability at 0.001 uM incubated for 48 hrs by sulforhodamine B assay relative to control; details: HCT-15, 48 h, read-out: Activity
[15] = tested on: SF-295; test: Growth inhibition of human SF295 cells assessed as cell viability at 0.1 uM incubated for 48 hrs by sulforhodamine B assay; details: SF-295, 48 h, read-out: Activity
[16] = tested on: ACHN; test: Growth inhibition of human ACHN cells assessed as cell viability at 0.1 uM incubated for 48 hrs by sulforhodamine B assay; details: read-out: Activity; in short: as §1
[17] = tested on: SK-MEL-2; test: Growth inhibition of human SK-MEL-2 cells assessed as cell viability at 1 uM incubated for 48 hrs by sulforhodamine B assay; details: SK-MEL-2, 48 h, read-out: Activity
[18] = tested on: SK-MEL-28; test: Growth inhibition of human SK-MEL-28 cells assessed as cell viability at 1 uM incubated for 48 hrs by sulforhodamine B assay; details: SK-MEL-28, 48 h, read-out: Activity
[19] = tested on: SN12C; test: Growth inhibition of human SN12C cells assessed as cell viability at 1 uM incubated for 48 hrs by sulforhodamine B assay; details: read-out: Activity
[20] = tested on: IGROV-1; test: Growth inhibition of human IGROV1 cells assessed as cell viability at 1 uM incubated for 48 hrs by sulforhodamine B assay; details: IGROV-1, 48 h, read-out: Activity
[21] = tested on: Malme-3M; test: Growth inhibition of human MALME-3M cells incubated for 48 hrs by sulforhodamine B assay
In short: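 NCI-60 five-dose SRB assay in RPMI 1640 with 5% FBS, 37 °C, 5% CO2. Compound given at five tenfold dilutions, 0.01–100 µM, for 48 h. Adherent cells fixed with TCA, suspension cells with 16% final TCA. Bound SRB read at 515 nm and growth calculated against time-zero and untreated controls. GI50 taken from dose–response curves as the concentration giving a 50% decrease in net cell growth.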

[22] = tested on: NCI/ADR-RES; test: Growth inhibition of human NCI/ADR-RES cells assessed as cell viability at 1 uM incubated for 48 hrs by sulforhodamine B assay; details: read-out: Activity
[23] = tested on: SF-539; test: Growth inhibition of human SF539 cells assessed as cell viability at 100 uM incubated for 48 hrs by sulforhodamine B assay; details: SF-539, 48 h, read-out: Activity
[24] = tested on: EKVX; test: Growth inhibition of human EKVX cells assessed as cell viability at 0.1 uM incubated for 48 hrs by sulforhodamine B assay; details: read-out: Activity
[25] = tested on: SF-295; test: Growth inhibition of human SF295 cells incubated for 48 hrs by sulforhodamine B assay; details: SF-295, 48 h
In short: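 NCI-60 five-dose SRB assay. Cells were exposed for 48 h to tenfold dilutions of 0.01, 0.1, 1, 10 and 100 µM, in RPMI 1640 with 5% FBS. Plates fixed with TCA at the time of drug addition served as the time-zero reference. GI50 is the concentration giving a 50% reduction in net growth. TGI is total growth inhibition. LC50 is a net 50% loss of the initial cells.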

[26] = tested on: UO-31; test: Growth inhibition of human UO31 cells assessed as cell viability at 0.1 uM incubated for 48 hrs by sulforhodamine B assay; details: UO-31, 48 h, read-out: Activity

CC1=C(C(=O)OCc2ccccc2)C(c2ccc3c(c2)OCO3)n2c(nc3ccccc32)N1 (racemic) gave a viability at 0.1 µM [1] of 88%, a viability at 0.1 µM [2] of 97% and a viability at 0.1 µM [3] of 98%. For the same molecule, the GI50 ([4]; read-out: GI50) was 0.69 µM, the CC50 ([4]; read-out: LC50 (the source's name)) was greater than 100 µM and the TGI ([4]; read-out: TGI) was greater than 100 µM. The GI50 ([4]; read-out: pGI50 (converted)) was 0.692 µM, the CC50 ([4]; read-out: pLC50 (the source's name) (converted)) was greater than 100 µM and the TGI ([4]; read-out: pTGI) was greater than 100 µM. For the same molecule, the viability at 0.1 µM [5] was 89%, the viability at 100 µM [6] was 29% and the viability at 100 µM [7] was -24%. It also gave a viability at 0.001 µM [8] of 96%, a viability at 1 µM [9] of 3% and a viability at 100 µM [10] of 18%. The viability at 0.1 µM [11] was 96%, the viability at 0.1 µM [12] was 86% and the viability at 0.001 µM [13] was 98%. For the same molecule, the viability at 0.001 µM [14] was 92%, the viability at 0.1 µM [15] was 87% and the viability at 0.1 µM [16] was 107%. The viability at 1 µM [17] was 52%, the viability at 1 µM [18] was 63% and the viability at 1 µM [19] was 42%. The viability at 1 µM [20] was 39%, the GI50 ([21]; read-out: GI50) was 0.44 µM and the LC50 ([21]; read-out: LC50) was greater than 100 µM. For the same molecule, the TGI ([21]; read-out: TGI) was greater than 100 µM, the GI50 ([21]; read-out: pGI50 (converted)) was 0.437 µM and the LC50 ([21]; read-out: pLC50 (converted)) was greater than 100 µM. For the same molecule, the TGI ([21]; read-out: pTGI) was greater than 100 µM, the viability at 1 µM [22] was 17% and the viability at 100 µM [23] was 13%. For the same molecule, the viability at 0.1 µM [24] was 95%, the GI50 ([25]; read-out: GI50) was 0.33 µM and the LC50 (concentration causing 50% net loss of initial cells) ([25]; read-out: LC50) was greater than 100 µM. It also gave a TGI ([25]; read-out: TGI) greater than 100 µM, a GI50 ([25]; read-out: pGI50 (converted)) of 0.331 µM and an LC50 (concentration causing 50% net loss of initial cells) ([25]; read-out: pLC50 (converted)) greater than 100 µM. The TGI ([25]; read-out: pTGI) was greater than 100 µM and the viability at 0.1 µM [26] was 93%.
